Reference: ChEMBL document CHEMBL1153546, “Pharmacokinetics of telbivudine in subjects with various degrees of renal impairment” (Antimicrob Agents Chemother, 2007)

Experiments:
[1] = tested on: Homo sapiens; test: Plasma clearance in human with normal renal function at 600 mg, po administered as single dose; assay type: ADME, organism-based; conditions: in vivo
Summary of the method: (§1)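 Apparent total oral plasma clearance (CL/F) = dose/AUC0-∞. AUC was obtained noncompartmentally from plasma LC-MS/MS concentrations sampled up to 48 h after a single oral dose.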

[2] = Elimination half life in patient with mild renal impairment at 600 mg, po administered as single dose; assay type: ADME, organism-based; conditions: human, in vivo, read-out: beta t1/2 (converted)
Summary of the method: (§2)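 Half-lives came from noncompartmental analysis of plasma LC-MS/MS concentrations over 48 h after a single oral dose. Terminal and initial-decline t1/2 were calculated as 0.693/k, with each rate constant derived by stripping and linear regression.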

[3] = tested on: Hepatitis B virus; test: Antiviral activity against HBV in HBeAg-positive patient with chronic viral infection assessed as log reduction of serum viral DNA copies/ml at 60 mg/day after 4 weeks; assay type: functional
[4] = AUC (0 to infinity) in patient with mild renal impairment at 600 mg, po administered as single dose; assay type: ADME, organism-based; set-up: dose 600 mg, route oral, time infinity; conditions: human, plasma
Summary of the method: (§3)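 Single oral telbivudine dose. Heparinized blood was drawn predose and up to 48 h postdose, with extra paired dialyzer samples for predialysis dosing. Plasma was stored at –20°C and assayed by validated HPLC-MS/MS (LLOQ 10 ng/ml, range 10–5,000 ng/ml). Noncompartmental analysis: AUC0-t by linear trapezoidal rule to last measurable concentration; AUC0-∞ = AUC0-t + Ct/kel.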

[5] = Elimination half life in human with normal renal function at 600 mg, po administered as single dose; assay type: ADME, organism-based; conditions: in vivo, read-out: beta t1/2 (converted); summary of the method: as §2
[6] = Oral bioavailability in human with normal renal function; assay type: ADME, organism-based; conditions: in vivo
[7] = Renal clearance in patient with mild renal impairment at 600 mg, po administered as single dose; assay type: ADME, organism-based, Kidney; conditions: human, in vivo, read-out: CL_renal (converted)
Summary of the method: (§4)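 Renal clearance = Au0-t/AUC0-t, where Au0-t is the cumulative unchanged drug in urine collected over 0–48 h. Plasma and urine were assayed by validated HPLC-MS/MS after a single oral dose.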

[8] = Plasma clearance in patient with end-stage renal disease at 200 mg, po administered as two single doses 2 hrs before dialysis separated by 1 week washout period; assay type: ADME, organism-based; conditions: human; summary of the method: as §1
[9] = Elimination half life in patient with moderate renal impairment at 400 mg, po administered as single dose; assay type: ADME, organism-based; conditions: human, in vivo, read-out: beta t1/2 (converted); summary of the method: as §2
[10] = Cmax in human with normal renal function at 600 mg, po administered as single dose; assay type: ADME, organism-based; set-up: dose 600 mg, route oral; conditions: in vivo
Summary of the method: (§5)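 Plasma telbivudine after one oral dose, sampled predose through 48 h and quantified by validated LC-MS/MS (LLOQ 10 ng/ml, transition 243.0→127.1 m/z). Cmax was read directly from the observed concentration-time data.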

[11] = Plasma clearance in human with normal renal function; assay type: ADME, organism-based
[12] = Cmax in patient with moderate renal impairment at 400 mg, po administered as single dose; assay type: ADME, organism-based; set-up: dose 400 mg, route oral; conditions: human, in vivo; summary of the method: as §5
[13] = Initial decline half life in patient with mild renal impairment at 600 mg, po administered as single dose; assay type: ADME, organism-based; conditions: human, in vivo, read-out: alphat1/2 (converted); summary of the method: as §2
[14] = Tmax in patient with moderate renal impairment at 400 mg, po administered as single dose; assay type: ADME, organism-based; conditions: human, in vivo
Summary of the method: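 Single oral dose. Plasma was frozen at –20°C. Assay by validated HPLC-MS/MS (LLOQ 10 ng/ml, calibration 10–5,000 ng/ml, m/z 243.0→127.1). Tmax was read directly from the concentration-time data, with noncompartmental analysis.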

[15] = AUC (0 to t) in patient with end-stage renal disease at 200 mg, po disease as two single doses 2 hrs before dialysis separated by 1 week washout period; assay type: ADME, organism-based; conditions: human, plasma; summary of the method: as §3
[16] = Terminal half life in healthy human at 200 to 800 mg/day administered as single dose; assay type: ADME, organism-based; conditions: in vivo, read-out: beta t1/2 (converted)
[17] = Renal clearance in human with normal renal function at 600 mg, po administered as single dose; assay type: ADME, organism-based, Kidney; conditions: in vivo, read-out: CL_renal (converted); summary of the method: as §4
[18] = tested on: HepG2; test: Metabolic stability in human HepG2 cells assessed as Telbivudine triphosphate half life; assay type: ADME, cell-based
[19] = Mean cumulative urine excretion level in human with normal renal function at 600 mg, po administered as single dose; assay type: ADME, organism-based; conditions: read-out: Activity
Summary of the method: (§6)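 Urine collected at –2 to 0 h predose and at 0–4, 4–8, 8–12, 12–24 and 24–48 h after a single oral dose. Unchanged telbivudine measured by validated HPLC-MS/MS (LLOQ 30 ng/ml, calibration 30–5,000 ng/ml), and amounts were summed cumulatively.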

[20] = Plasma clearance in patient with severe renal impairment at 200 mg, po administered as single dose; assay type: ADME, organism-based; conditions: human; summary of the method: as §1
[21] = tested on: Hepatitis B virus; test: Antiviral activity against HBV in HBeAg-positive patient with chronic viral infection assessed as log reduction of serum viral DNA copies/ml at 60 mg/day after 6 to 12 weeks; assay type: functional
[22] = Cmax in patient with severe renal impairment at 200 mg, po administered as single dose; assay type: ADME, organism-based; set-up: dose 200 mg, route oral; conditions: human, in vivo; summary of the method: as §5
[23] = AUC (0 to t) in patient with severe renal impairment at 200 mg, po administered as single dose; assay type: ADME, organism-based; conditions: human, plasma; summary of the method: as §3
[24] = AUC (0 to t) in patient with end-stage renal disease at 200 mg, po administered as two single doses within 2 hrs of after completion of dialysis separated by 1 week washout period; assay type: ADME, organism-based; conditions: human, plasma; summary of the method: as §3
[25] = Mean cumulative urine excretion level in patient with severe renal impairment at 200 mg, po administered as single dose; assay type: ADME, organism-based; conditions: human, read-out: Activity; summary of the method: as §6
[26] = AUC (0 to infinity) in patient with severe renal impairment at 200 mg, po administered as single dose; assay type: ADME, organism-based; set-up: dose 200 mg, route oral, time infinity; conditions: human, plasma; summary of the method: as §3
[27] = Elimination half life in patient with end-stage renal disease at 200 mg, po administered as two single doses 2 hrs before dialysis separated by 1 week washout period; assay type: ADME, organism-based; conditions: human, in vivo, read-out: beta t1/2 (converted); summary of the method: as §2
[28] = Initial decline half life in patient with moderate renal impairment at 400 mg, po administered as single dose; assay type: ADME, organism-based; conditions: human, in vivo, read-out: alphat1/2 (converted); summary of the method: as §2
[29] = Plasma clearance in patient with moderate renal impairment at 400 mg, po administered as single dose; assay type: ADME, organism-based; conditions: human; summary of the method: as §1

Cc1cn([C@@H]2C[C@@H](O)[C@H](CO)O2)c(=O)[nH]c1=O [TELBIVUDINE]
CL [1]: 7.6 L/h | half-life [2]: 26.7 h | Activity [3]: 3.6 mL⁻¹ | AUC(0-inf) [4]: 32500 ng·h/mL | half-life [5]: 20.5 h | bioavailability [6]: 52% | CL renal [7]: 83.3 mL/min | CL/F [8]: 81.7 mL/min | half-life [9]: 31.2 h | Cmax [10]: 3400 ng/mL | clearance [11]: 200 mL/min | Cmax [12]: 2800 ng/mL | half-life [13]: 3.42 h | Tmax [14]: 4 h | AUC(0-t) [15]: 26500 ng·h/mL | half-life [16]: 40 h | CL renal [17]: 127 mL/min | t1/2 [18]: 15 h | dose excreted [19]: 31.5% | CL/F [20]: 118 mL/min | Activity [21]: 6 mL⁻¹ | Cmax [22]: 1600 ng/mL | AUC(0-t) [23]: 25300 ng·h/mL | AUC(0-t) [24]: 41800 ng·h/mL | dose excreted [25]: 8% | AUC(0-inf) [26]: 32500 ng·h/mL | half-life [27]: 35.2 h | half-life [28]: 3.82 h | CL/F [29]: 227 mL/min
